Test results: ChEMBL document CHEMBL1154833, “Curcuminoid analogs with potent activity against Trypanosoma and Leishmania species” (Eur J Med Chem, 2010)

Tests used:
Leishmania major = assay: Antileishmanial activity against Leishmania major Friedlin promastigotes after 48 hrs by alamar blue assay; type: functional, organism-based
Method in brief: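 L. major Friedlin promastigotes grown in HOMEM with 10% FBS at 25 °C. Alamar Blue fluorescence assay in 96-well plates. 3–6 independent experiments unless noted.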

[1] = tested on: Trypanosoma brucei brucei; assay: Antitrypanosomal activity against Trypanosoma brucei brucei 427 after 48 hrs by alamar blue assay; type: functional, organism-based
Leishmania mexicana = assay: Antileishmanial activity against Leishmania mexicana MNYC/BZ/62/M379 amastigotes after 48 hrs by alamar blue assay; type: functional, organism-based
Method in brief: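 Axenic L. mexicana MNYC/BZ/62/M379 amastigotes kept at 33 °C under CO2 in Schneider's Drosophila medium with 20% FBS and 0.3% gentamycin. Alamar Blue fluorescence read-out.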

[2] = tested on: Trypanosoma brucei brucei; assay: Antitrypanosomal activity against diminazene-resistant Trypanosoma brucei brucei deltaTbat1-KO after 48 hrs by alamar blue assay; type: functional, organism-based
[3] = tested on: Trypanosoma brucei brucei; assay: Antitrypanosomal activity against multidrug-resistant Trypanosoma brucei brucei B48 after 48 hrs by alamar blue assay; type: functional, organism-based; settings: B48, 48 h
HEK293 = assay: Cytotoxicity against HEK293 cells after 16 hrs by alamar blue assay; type: cell-based, Homo sapiens
Method in brief: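 HEK293T cells grown in DMEM-based medium with 10% newborn bovine serum at 37 °C, 5% CO2. Doubling dilutions of compound added for 16 h, then resazurin added. Fluorescence read at emission 590 nm after a further 24 h.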

Trypanosoma evansi = assay: Antitrypanosomal activity against Trypanosoma evansi ITMAV170475 after 48 hrs by alamar blue assay; type: functional, organism-based; settings: ITMAV170475, 48 h
Method in brief: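 Culture-adapted T. evansi ITMAV170475 seeded at 1.5 ×10⁵ trypanosomes/ml in HMI9/20% FBS. Exposed to compound for 48 h, then incubated with Alamar Blue for 24 h, all at 37 °C under CO2. Assay validated against hemocytometer cell counts. EC50 from a variable-slope sigmoid fit.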

[4] = Leishmania major, Friedlin, 48 h, read-out: EC50
[5] = Trypanosoma brucei, 427, 48 h, read-out: EC50
[6] = Leishmania mexicana, MNYC/BZ/62/M379, 48 h, read-out: EC50
[7] = Homo sapiens, HEK293, 16 h, read-out: EC50

SMILES	EC50 (Leishmania major; [4]) [µM]	EC50 [1, 5] [µM]	EC50 (Leishmania mexicana; [6]) [µM]	EC50 [2] [µM]	EC50 [3] [µM]	EC50 (HEK293; [7]) [µM]	EC50 (Trypanosoma evansi) [µM]	EC50 (Leishmania major)	EC50 [1]	EC50 (HEK293; hek293)	EC50 (Leishmania mexicana)
COc1cc(CCC(=O)CC(=O)CCc2ccc(O)cc2)ccc1O [TETRAHYDRODEMETHOXYCURCUMIN]	> 100	22	> 50	34	18	–	–	–	–	–	–
O=C(CCc1ccc(O)cc1)CC(=O)CCc1ccc(O)cc1 [LETESTUIANIN C]	80	2.5	64	4	5.1	350	–	–	–	–	–
COc1ccc(/C=C/C(=O)CC(=O)/C=C/c2ccc(O)cc2)cc1	87	8.9	32	8.8	2.9	400	–	–	–	–	–
COc1cc(CCCCC(=O)CCc2ccc(O)c(OC)c2)ccc1O	37	32	> 50	28	27	140	–	–	–	–	–
COc1cc(/C=C/C(=O)/C=C/CCc2ccc(O)c(OC)c2)ccc1O	2.7	0.22	4.6	0.22	0.1	8.1	0.21	–	–	–	–
O=C(/C=C/c1ccc(OC(=O)c2ccccc2)cc1)CC(=O)/C=C/c1ccc(OC(=O)c2ccccc2)cc1	–	–	–	–	–	–	–	ND(Insoluble)	ND(Insoluble)	ND(Insoluble)	ND(Insoluble)
COc1cc(/C=C/C(=O)CC(=O)/C=C/c2ccc(OC(C)=O)cc2)ccc1OC(C)=O	> 100	1.5	43	2	0.92	49	–	–	–	–	–
COc1cc(/C=C/C=C/C(=O)/C=C/c2ccc(O)c(OC)c2)ccc1O	7.4	1.1	4.8	1.4	0.58	22	–	–	–	–	–
O=C(/C=C/c1ccc(O)cc1)CC(=O)/C=C/c1ccc(O)cc1 [BISDEMETHOXYCURCUMIN]	72	7.7	63	9.5	4.5	200	–	–	–	–	–
COc1cc(/C=C/C(=O)CC(=O)/C=C/c2ccc(OC(=O)c3ccccc3)cc2)ccc1O	20	3.7	> 100	7.8	7.8	> 500	2.9	–	–	–	–
COc1cc(/C=C/C(=O)CC(=O)/C=C/c2ccc(OCC=C(C)C)cc2)ccc1OCC=C(C)C	48	1.9	27	2.9	3.1	> 500	–	–	–	–	–
COc1cc(/C=C/C(=O)CC(=O)/C=C/c2ccc(O)cc2)ccc1OC(=O)c1ccccc1	42	1.2	> 100	1.6	4.7	370	–	–	–	–	–
COc1ccc(/C=C/C(=O)CC(=O)/C=C/c2ccc(OC)c(OC)c2)cc1	23	1.6	61	1.9	1.9	690	–	–	–	–	–
COc1cc(/C=C/C(O)=C/C(=O)/C=C/c2ccc(O)cc2)ccc1O [DEMETHOXYCURCUMIN]	37	4.6	37	5.9	2.2	40	–	–	–	–	–
O=C(/C=C/CCc1ccc(O)c(O)c1)CCc1ccc(O)c(O)c1 [DEHYDROHIRSUTANONOL]	> 100	2.5	17	3.2	–	220	–	–	–	–	–
COc1cc(/C=C/C(=O)CC(=O)/C=C/c2cc(OC)c(O)c([N+](=O)[O-])c2)ccc1O	28	15	14	18	25	82	–	–	–	–	–
O=C(/C=C/c1ccc(O)c(O)c1)CC(=O)/C=C/c1ccc(O)c(O)c1	26	1.8	12	2.5	3.4	39	–	–	–	–	–
COc1cc(/C=C/C(=O)CC(=O)/C=C/c2ccc(OCCO)c(OC)c2)ccc1O	22	2.9	30	2.9	1.8	25	–	–	–	–	–
COc1cc(/C=C/C(=O)CC(=O)/C=C/c2ccc(OCCO)cc2)ccc1O	9.7	0.7	32	0.85	1.1	46	–	–	–	–	–
CCCOc1ccc(/C=C/C(=O)CC(=O)/C=C/c2ccc(OCCC)c(OC)c2)cc1OC	28	1.3	34	1.8	1.6	> 500	–	–	–	–	–
